Read-outs that look alike come from different tables or passages of the source. One block for each molecule: values may come before it.
Assays:
IDH1-R132H = IDH1-R132H (Homo sapiens, UniProt O75874, R132H); assay type: biochemical
wild-type IDH1 = details: read-out: IC50 against wild-type IDH1 (reported); literature value; cited from earlier work
[1] = system: IDH1-mutated glioma xenografts; details: cited from earlier work
[2] = normal mice; cited from earlier work
[3] = system: HCT116 colorectal carcinoma cell line expressing heterozygous IDH1-R132H; assay: Cell uptake of radiolabeled compounds, IDH1-mutated HCT116 vs isogenic WT-IDH1; assay type: cell-based
Summary of the method: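 Isogenic HCT116 lines expressing IDH1-R132H or wild-type IDH1 were incubated with the 125I-labelled iodo analogue or the 18F-labelled fluoro inhibitor, no-carrier-added, and cell-associated radioactivity was measured over time. Uptake ratio is mutant IDH1 over WT-IDH1 uptake. Three wells per point, mean ± SEM; Student's t-test, P < 0.05.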

[4] = system: IDH1-mutated astrocytoma cell line (IMA); assay: Cell uptake of radiolabeled compounds, IDH1-mutated astrocytoma; assay type: cell-based; details: time course
Summary of the method: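 Radioiodinated or 18F-labelled test compounds, prepared no-carrier-added, were incubated with IDH1-mutated cells and their isogenic WT-IDH1 counterparts. Uptake was followed over time, starting at 5 min, and compared between mutant and WT lines as uptake ratios. Each condition was run in three wells, reported as mean ± SEM, with significance by Student's t-test.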

[5] = system: HCT116 IDH1-R132H tumor xenografts; assay: Tissue distribution in athymic mice bearing IDH1-mutated HCT116 tumor xenografts; assay type: in vivo
Summary of the method: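 Athymic mice bearing IDH1-mutated HCT116 xenografts received either the 131I- or the 18F-labelled test compound, in separate groups. Tissues were sampled from 0.5 to 4 h after injection. Uptake is given as %ID/g, or as %ID for liver plus intestines. Five animals per time point, mean ± SEM. WT-IDH1 tumour-bearing mice were also examined at 1–4 h.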

Chain of IDH1-R132H (O75874 whole entry R132H): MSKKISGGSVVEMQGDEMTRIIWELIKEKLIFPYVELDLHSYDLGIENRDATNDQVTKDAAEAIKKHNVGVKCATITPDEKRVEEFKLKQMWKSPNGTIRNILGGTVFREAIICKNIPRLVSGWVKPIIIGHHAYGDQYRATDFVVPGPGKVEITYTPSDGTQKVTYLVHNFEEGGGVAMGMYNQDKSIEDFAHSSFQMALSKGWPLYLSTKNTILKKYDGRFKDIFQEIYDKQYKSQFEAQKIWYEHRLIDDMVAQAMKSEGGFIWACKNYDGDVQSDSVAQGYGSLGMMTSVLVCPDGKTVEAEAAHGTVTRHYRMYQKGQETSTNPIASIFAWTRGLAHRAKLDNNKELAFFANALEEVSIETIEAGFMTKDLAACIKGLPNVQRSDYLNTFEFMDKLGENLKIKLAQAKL

inhibition at 12.25 µM (IDH1-R132H; read-out: enzyme inhibition (maximal)): 100%
SMILES: Cc1ccccc1C(C(=O)NC1CCCCC1)N(C(=O)Cn1ccnc1C)c1cccc(F)c1 (stereo not shown) [AGI-5198]
IC50 (wild-type IDH1): > 100 µM
D-2-HG production [1]: inhibit D-2-HG production
anti-tumor effect [1]: anti-tumor effects

SMILES: Cc1ccccc1C(C(=O)NC1CCCC1)N(C(=O)Cn1cnc2ccccc21)c1cccc(F)c1 (stereo not shown) [ML-309]
blood-brain-barrier (BBB) permeability [2]: lack of blood-brain-barrier (BBB) permeability

uptake and retention in brain ([5]; 0.5-4 h): very low
tumor uptake ([5]; 0.5 h post injection): 0.84 ± 0.18 % ID/g
blood activity ([5]; 30 min post injection): 0.88 ± 0.16 % ID/g
peak tumor-to-muscle ratio (TMR) ([5]; 2 h): 2.5 ± 1.0
peak tumor-to-blood ratio (TBR) ([5]; 4 h): 3.0 ± 1.3
blood activity ([5]; 4 h post injection): ~ 0.1 % ID/g
liver and intestines, share of injected dose ([5]; 4 h post injection): 87 ± 7 % ID
tumor uptake ([5]; 4 h post injection): 0.33 ± 0.08 % ID/g
stability against dehalogenation in vivo ([5]; mouse, in vivo): stable against dehalogenation in vivo
SMILES: Cc1ccccc1C(C(=O)NC1CCCCC1)N(C(=O)Cn1ccnc1C)c1cccc([18F])c1 (stereo not shown) [[^18F]AGI-5198]
uptake ratio IDH1-mutated/WT-IDH1 ([3]; HCT116, 5 min): about 1.6
uptake ratio IDH1-mutated/WT-IDH1 ([3]; HCT116, 30 min, remaining at that level until 120 min): ~2.0
uptake in IDH1-mutated vs WT-IDH1 cells [4]: higher only at 5 min but not thereafter

SMILES: Cc1ccccc1C(C(=O)NC1CCCCC1)N(C(=O)Cn1ccnc1C)c1cccc(I)c1 (stereo not shown) [compound 1]
enzyme inhibition (maximal) (IDH1-R132H; at 6.12 μM): 100%

enzyme inhibition (maximal) (IDH1-R132H; at 12.25 μM): 71.3 ± 5.3%
SMILES: Cc1ccccc1C(C(=O)NC1CCCCC1)N(C(=O)CNc1ccc(F)nc1)c1cccc(F)c1 (stereo not shown) [compound 2]

Reference: PMC5817038 (Bioorganic & medicinal chemistry letters, 2018)
